Results of several laboratories.
Protocols differ between the studies behind these lines.
Target: Mitogen-activated protein kinase kinase kinase 14 (MAP3K14, Homo sapiens, UniProt Q99558)

SMILES | observed | mode | method | concentration | measurement | result
Cn1cc(-c2cc(F)cc(N3CCn4c(cc5c4CCCC5)C3=O)c2CO)cc(Nc2ccc(N3CCN(C4COC4)CC3)cn2)c1=O | enzyme activity | inhibitor | – | 0.1 µM | inhibition | 6%
CC(C)(C)c1cc(C=C(C#N)C#N)cc(Br)c1O | enzyme activity | inhibitor | – | 0.5 µM | remaining activity | 97.3%
COc1ncccc1-c1cnn2ccc(N3CCN(C(=O)OC(C)C)CC3)nc12 | binding | – | competition with immobilised ligand | 1 µM | remaining binding | 100%
Cn1cc(-c2cccc(N3CCc4c(sc5c4CC(C)(C)C5)C3=O)c2CO)cc(Nc2ccncn2)c1=O | enzyme activity | inhibitor | – | 1 µM | inhibition | -3%
N#CC1(c2ccccn2)CCN(Cc2cc(C(=O)O)c(=O)n3ccccc23)CC1 | cell-free assay | – | competition with immobilised ligand | 1 µM | remaining binding | 73%
O=c1[nH]c2ccccc2n1C1CCN(Cc2ccc(-c3[nH]c4cc5ncnc5cc4nc3-c3ccccc3)cc2)CC1 | cell-free assay | – | – | 0.5 µM | remaining signal | 96.8%
Nc1ncc(-c2nc(N3CCOCC3)nc(N3CCOCC3)n2)c(C(F)F)n1 | binding | – | competition with immobilised ligand | 10 µM | remaining binding | 70%
Cn1cncc1[C@](O)(COc1ccc(C#N)cc1-c1ccc(OC(F)(F)F)cc1)c1ccc(C#N)cc1 | cell-free assay | – | competition with immobilised ligand | 1 µM | remaining binding | 88%
